Columns and labels:
SR = assay: Cytotoxicity against human SR cells; assay type: functional
DU-145 = assay: Cytotoxicity against human DU145 cells; assay type: functional
Saccharomyces cerevisiae [1] = assay: Growth inhibition of COX17-deficient Saccharomyces cerevisiae YLL009C mutant at 20 ug/disc after 24 to 48 hrs by agar diffusion assay; assay type: functional; conditions: read-out: DIZ
Procedure, shortened: (§1)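 S. cerevisiae deletion mutants or wild type grown on YPD, seeded into liquid agar medium at an optical density of 0.1. 6 mm paper discs soaked with methanolic compound solution were placed on the plates and incubated at 30 °C. Growth was checked after 1 and 2 days, and the inhibition zone diameter was recorded in mm.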

Saccharomyces cerevisiae [2] = assay: Growth inhibition of GSH2-deficient Saccharomyces cerevisiae YOL049W mutant at 20 ug/disc after 24 to 48 hrs by agar diffusion assay; assay type: functional; conditions: read-out: DIZ; procedure, shortened: as §1
Saccharomyces cerevisiae [3] = assay: Growth inhibition of RCK1-deficient Saccharomyces cerevisiae YGL158W mutant at 20 ug/disc after 24 to 48 hrs by agar diffusion assay; assay type: functional; conditions: read-out: DIZ; procedure, shortened: as §1
Saccharomyces cerevisiae [4] = assay: Growth inhibition of GTT2-deficient Saccharomyces cerevisiae YLL060C mutant at 20 ug/disc after 24 to 48 hrs by agar diffusion assay; assay type: functional; conditions: read-out: DIZ; procedure, shortened: as §1
Saccharomyces cerevisiae [5] = assay: Growth inhibition of POS5-deficient Saccharomyces cerevisiae YPL188W mutant at 20 ug/disc after 24 to 48 hrs by agar diffusion assay; assay type: functional; conditions: read-out: DIZ; procedure, shortened: as §1
Saccharomyces cerevisiae [6] = assay: Growth inhibition of WSC4-deficient Saccharomyces cerevisiae YHL028W mutant at 20 ug/disc 24 to 48 hrs by agar diffusion assay; assay type: functional; conditions: read-out: DIZ; procedure, shortened: as §1
Saccharomyces cerevisiae [7] = assay: Growth inhibition of SOD1-deficient Saccharomyces cerevisiae YJR104C mutant at 20 ug/disc after 24 to 48 hrs by agar diffusion assay; assay type: functional; conditions: read-out: DIZ; procedure, shortened: as §1
A498 [8] = assay: Cytotoxicity against human A498 cells after 24 hrs by MTT assay; assay type: functional, cell-based; conditions: A498, 24 h
Procedure, shortened: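 MTT assay. Cells were seeded at 50,000 cells/mL in medium with 10% fetal calf serum and grown for two days at 37 °C, 10% CO2. Serial dilutions of compound were then added for 24 h. MTT was added (final 0.5 mg/mL) for 2 h, and the formazan was pelleted, washed, dissolved in isopropanol with 0.4% HCl and read at 590 nm. IC50 is the concentration giving 50% of untreated-control absorbance, taken from dose-response curves; mean of two parallel experiments.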

MDA-MB-468 = assay: Cytotoxicity against human MDA-MB-468 cells; assay type: functional
T47D = assay: Cytotoxicity against human T47D cells; assay type: functional
MCF7 = assay: Cytotoxicity against human MCF7 cells; assay type: functional
PC-3 = assay: Cytotoxicity against human PC3 cells; assay type: functional
SN12C = assay: Cytotoxicity against human SN12C cells; assay type: functional
A498 [9] = assay: Cytotoxicity against human A498 cells; assay type: functional
[10] = Cytotoxicity against human 786-O cells; assay type: functional
SK-OV-3 = assay: Cytotoxicity against human SKOV3 cells; assay type: functional
OVCAR-8 = assay: Cytotoxicity against human OVCAR8 cells; assay type: functional
NCI/ADR-RES = assay: Cytotoxicity against human NCI/ADR-RES cells; assay type: functional
OVCAR-4 = assay: Cytotoxicity against human OVCAR4 cells; assay type: functional
OVCAR-5 = assay: Cytotoxicity against human OVCAR5 cells; assay type: functional
IGROV-1 = assay: Cytotoxicity against human IGROV1 cells; assay type: functional
OVCAR-3 = assay: Cytotoxicity against human OVCAR3 cells; assay type: functional
UACC-62 = assay: Cytotoxicity against human UACC62 cells; assay type: functional
SK-MEL-5 = assay: Cytotoxicity against human SK-MEL-5 cells; assay type: functional
SK-MEL-2 = assay: Cytotoxicity against human SK-MEL-2 cells; assay type: functional
Malme-3M = assay: Cytotoxicity against human MALME-3M cells; assay type: functional
LOX IMVI = assay: Cytotoxicity against human LOXIMVI cells; assay type: functional
SNB-75 = assay: Cytotoxicity against human SNB75 cells; assay type: functional
SF-539 = assay: Cytotoxicity against human SF539 cells; assay type: functional
SF-268 = assay: Cytotoxicity against human SF268 cells; assay type: functional
SF-295 = assay: Cytotoxicity against human SF295 cells; assay type: functional
SW-620 = assay: Cytotoxicity against human SW620 cells; assay type: functional
HT-29 = assay: Cytotoxicity against human HT-29 cells; assay type: functional
HCC 2998 = assay: Cytotoxicity against human HCC2998 cells; assay type: functional
COLO 205 = assay: Cytotoxicity against human COLO205 cells; assay type: functional
A549 = assay: Cytotoxicity against human A549 cells; assay type: functional
RPMI-8226 = assay: Cytotoxicity against human RPMI8226 cells; assay type: functional
MOLT-4 = assay: Cytotoxicity against human MOLT4 cells; assay type: functional
HL-60 = assay: Cytotoxicity against human HL60 cells; assay type: functional
[11] = read-out: pLC50 (the source's name) (converted)

CC1=C([Se]CC(OC(=O)[C@@H](CSSC(C)(C)C)NC(=O)C(C)(C)C)C(=O)NCCCCCC(=O)OCc2ccccc2)C(=O)c2ccccc2C1=O (some centres not stated)
GI50 (SR): 3.8 µM | LC50 (SR): > 100 µM | TGI (SR; read-out: pTGI (converted)): 18.6 µM | GI50 (DU-145): 2140 nM | LC50 (DU-145): 9.55 µM | TGI (DU-145; read-out: pTGI (converted)): 4.47 µM | zone of inhibition at 20 µg/disc (Saccharomyces cerevisiae [1]): 0 mm | zone of inhibition at 20 µg/disc (Saccharomyces cerevisiae [2]): 0 mm | zone of inhibition at 20 µg/disc (Saccharomyces cerevisiae [3]): 0 mm | zone of inhibition at 20 µg/disc (Saccharomyces cerevisiae [4]): 12 mm | zone of inhibition at 20 µg/disc (Saccharomyces cerevisiae [5]): 0 mm | zone of inhibition at 20 µg/disc (Saccharomyces cerevisiae [6]): 14 mm | zone of inhibition at 20 µg/disc (Saccharomyces cerevisiae [7]): 12 mm | IC50 (A498 [8]): 13 µM | GI50 (MDA-MB-468): 2190 nM | LC50 (MDA-MB-468): 8.51 µM | TGI (MDA-MB-468; read-out: pTGI (converted)): 4.37 µM | GI50 (T47D): 2190 nM | LC50 (T47D): > 100 µM | TGI (T47D; read-out: pTGI (converted)): 6.46 µM | GI50 (MCF7): 3.02 µM | LC50 (MCF7): 50.1 µM | TGI (MCF7; read-out: pTGI (converted)): 9.77 µM | GI50 (PC-3): 1510 nM | LC50 (PC-3): 8.71 µM | TGI (PC-3; read-out: pTGI (converted)): 3.63 µM | GI50 (SN12C): 2000 nM | LC50 (SN12C): 7.59 µM | TGI (SN12C; read-out: pTGI (converted)): 3.89 µM | GI50 (A498 [9]): 1620 nM | LC50 (50% lethal concentration) (A498 [9]): 56.2 µM | TGI (A498 [9]; read-out: pTGI (converted)): 4.79 µM | GI50 ([10]; 786-0): 2090 nM | LC50 ([10]; 786-0): 6.31 µM | TGI ([10]; 786-0, read-out: pTGI (converted)): 3.63 µM | GI50 (SK-OV-3): 1550 nM | LC50 (SK-OV-3): 5.5 µM | TGI (SK-OV-3; read-out: pTGI (converted)): 2950 nM | GI50 (OVCAR-8): 2000 nM | LC50 (OVCAR-8): 7.08 µM | TGI (OVCAR-8; read-out: pTGI (converted)): 3.8 µM | GI50 (NCI/ADR-RES): 3.39 µM | CC50 (NCI/ADR-RES; [11]): > 100 µM | TGI (NCI/ADR-RES; read-out: pTGI (converted)): 11.5 µM | GI50 (OVCAR-4): 1580 nM | LC50 (OVCAR-4): 5.62 µM | TGI (OVCAR-4; read-out: pTGI (converted)): 2950 nM | GI50 (OVCAR-5): 2570 nM | LC50 (OVCAR-5): 17.4 µM | TGI (OVCAR-5; read-out: pTGI (converted)): 5.5 µM | GI50 (IGROV-1): 1910 nM | LC50 (concentration killing 50% of cells) (IGROV-1): 7.08 µM | TGI (IGROV-1; read-out: pTGI (converted)): 3.63 µM | GI50 (OVCAR-3): 1860 nM | LC50 (OVCAR-3): 6.17 µM | TGI (OVCAR-3; read-out: pTGI (converted)): 3.39 µM | GI50 (UACC-62): 1950 nM | LC50 (UACC-62): 8.13 µM | TGI (UACC-62; read-out: pTGI (converted)): 3.98 µM | GI50 (SK-MEL-5): 1910 nM | LC50 (SK-MEL-5): 5.89 µM | TGI (SK-MEL-5; read-out: pTGI (converted)): 3.31 µM | GI50 (SK-MEL-2): 2240 nM | LC50 (SK-MEL-2): 39.8 µM | TGI (SK-MEL-2; read-out: pTGI (converted)): 5.01 µM | GI50 (Malme-3M): 2510 nM | LC50 (Malme-3M): 13.5 µM | TGI (Malme-3M; read-out: pTGI (converted)): 5.13 µM | GI50 (LOX IMVI): 2570 nM | LC50 (LOX IMVI): 42.7 µM | TGI (LOX IMVI; read-out: pTGI (converted)): 7.59 µM | GI50 (SNB-75): 1380 nM | LC50 (SNB-75): 5.13 µM | TGI (SNB-75; read-out: pTGI (converted)): 2690 nM | GI50 (SF-539): 1910 nM | LC50 (SF-539): 5.89 µM | TGI (SF-539; read-out: pTGI (converted)): 3.39 µM | GI50 (SF-268): 1910 nM | LC50 (SF-268): 6.46 µM | TGI (SF-268; read-out: pTGI (converted)): 3.55 µM | GI50 (SF-295): 316 nM | LC50 (SF-295): > 100 µM | TGI (SF-295; read-out: pTGI (converted)): 1950 nM | GI50 (SW-620): 2290 nM | LC50 (SW-620): 15.8 µM | TGI (SW-620; read-out: pTGI (converted)): 5.25 µM | GI50 (HT-29): 2690 nM | LC50 (HT-29): > 100 µM | TGI (HT-29; read-out: pTGI (converted)): 7.41 µM | GI50 (HCC 2998): 2190 nM | LC50 (HCC 2998): 7.24 µM | TGI (HCC 2998; read-out: pTGI (converted)): 3.98 µM | GI50 (COLO 205): 1820 nM | CC50 (COLO 205; [11]): 6.76 µM | TGI (COLO 205; read-out: pTGI (converted)): 3.47 µM | GI50 (A549): 2090 nM | LC50 (A549): > 100 µM | TGI (A549; read-out: pTGI (converted)): 5.37 µM | GI50 (RPMI-8226): 2340 nM | LC50 (RPMI-8226): > 100 µM | TGI (RPMI-8226; read-out: pTGI (converted)): 6.76 µM | GI50 (MOLT-4): 3.24 µM | LC50 (MOLT-4): > 100 µM | TGI (MOLT-4; read-out: pTGI (converted)): 9.55 µM | GI50 (HL-60): 2510 nM | LC50 (HL-60): > 100 µM | TGI (HL-60; read-out: pTGI (converted)): 6.03 µM

Reference: ChEMBL document CHEMBL2177069, “Novel peptidomimetic compounds containing redox active chalcogens and quinones as potential anticancer agents” (Eur J Med Chem, 2012)
